Assay results as given in ChEMBL document CHEMBL3352796, “Enantioselective Synthesis and Profiling of Two Novel Diazabicyclooctanone β-Lactamase Inhibitors” (ACS Med Chem Lett, 2014).

Assays:
[1] = Inhibition of Pseudomonas aeruginosa AmpC pre-incubated with enzyme for 5 mins before nitrocefin substrate addition by colorimetric assay
[2] = Hydrolytic solution stability in pH 7.4 aqueous phosphate buffer at 70 degC by HPLC-UV method; format: physicochemical
Procedure, shortened: (§1)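 Compound held in aqueous phosphate buffer, pH 7.4, at 37 °C or 70 °C. Hydrolytic stability is reported as half-life in hours.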

[3] = test system: Klebsiella pneumoniae; experiment: Inhibition of Klebsiella pneumoniae CTX-M-15 pre-incubated with enzyme for 5 mins before nitrocefin substrate addition by colorimetric assay
[4] = Inhibition of Enterobacter cloacae KPC-2 pre-incubated with enzyme for 5 mins before nitrocefin substrate addition by colorimetric assay
[5] = test system: Klebsiella pneumoniae; experiment: Inhibition of Klebsiella pneumoniae OXA-48 pre-incubated with enzyme for 5 mins before nitrocefin substrate addition by colorimetric assay
[6] = Hydrolytic solution stability in pH 7.4 aqueous phosphate buffer at 37 degC by HPLC-UV method; format: physicochemical; procedure, shortened: as §1

Compound | IC50 [1] [µM] | half-life [2] [h] | IC50 [3] [µM] | IC50 [4] [µM] | IC50 [5] [µM] | half-life [6] [h]
NC(=O)[C@@H]1[C@H]2C[C@H]2[C@@H]2CN1C(=O)N2OS(=O)(=O)[O-].[Na+] | 2 | > 264 | 0.48 | 6.7 | 28 | –
NC(=O)[C@@H]1[C@@H]2C[C@@H]2[C@@H]2CN1C(=O)N2OS(=O)(=O)[O-].[Na+] | 4.5 | 8.2 | 0.14 | 0.85 | 1.3 | 112
C[C@]1(Cn2ccnn2)[C@H](C(=O)O)N2C(=O)C[C@H]2S1(=O)=O [TAZOBACTAM] | 3.4 | 7.7 | < 0.007 | 39 | 3.6 | –
